The values that follow come from ChEMBL document CHEMBL3421541, “Benzaldehyde Schiff bases regulation to the metabolism, hemolysis, and virulence genes expression in vitro and their structure-microbicidal activity relationship” (2015).

In brackets after ≈: the same amount, converted by molar mass. Activity calls are given as the source filed them.

The test system of test [1] is Escherichia coli. Nature of the test: Antibacterial activity against Escherichia coli assessed as growth inhibition at 100 umol/L after 8 hrs by ELISA plate reader analysis relative to control. The class given is functional. To be noted: read-out: GI. The gist of the method: (§1)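 Bacteria were seeded at 1×10^5 CFU/mL in LB, and compound was added to 100 µmol/L final. Compounds came from DMSO stock, with DMSO ≤1% (v/v) final. Cultures were shaken at 37 °C for 8 h and read at OD450. Inhibition % = (OD vehicle control − OD sample)/OD vehicle control × 100. Values are the mean of three independent experiments.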

A further test has as its system Bacillus subtilis. Nature of the test: Antibacterial activity against Bacillus subtilis assessed as growth inhibition at 100 umol/L after 8 hrs by ELISA plate reader analysis relative to control. To be noted: read-out: GI. The class given is functional. The gist of the method:
as §1

In test [2] the test system is Staphylococcus aureus. In words: Upregulation of hla gene expression in Staphylococcus aureus at 50 umol/L after 8 hrs by semi-quantitative RT-PCR analysis relative to control. The class given is functional, organism-based. The gist of the method:
(§2)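 S. aureus ATCC 25923 at 2×10^7 CFU/mL in LB was exposed to 50 µmol/L compound, or LB alone, for 8 h at 37 °C. Total RNA was analysed by TaqMan real-time RT-PCR or semi-quantitative RT-PCR, normalised to gyrB. Fold change is versus time-matched medium-only cultures, with data pooled from three experiments.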

Test [3] deals with Staphylococcus aureus. Nature of the test: Downregulation of saeR gene expression in Staphylococcus aureus at 50 umol/L after 8 hrs by real-time RT-PCR analysis relative to control. The class given is functional, organism-based. The gist of the method: as §2
The subject of test [4] is Staphylococcus aureus. In words: Antibacterial activity against Staphylococcus aureus assessed as lowest concentration required to reduce growth by 1% after 8 hrs by ELISA plate reader analysis relative to control. The class given is functional. The gist of the method:
(§3)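 MBC was found by broth microdilution. Inocula of 1×10^5 CFU/mL in LB were shaken at 37 °C with a series of compound concentrations, then read at OD450. MBC was defined as the lowest concentration reducing growth by 1% versus the inoculum control. Three independent experiments were run.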

Test [5] relates to Staphylococcus aureus. In words: Antibacterial activity against Staphylococcus aureus assessed as growth inhibition at 100 umol/L after 8 hrs by ELISA plate reader analysis relative to control. The class given is functional. To be noted: read-out: GI. An outline of the steps:
as §1

The test system of test [6] is Staphylococcus aureus. Nature of the test: Downregulation of mecA gene expression in Staphylococcus aureus at 50 umol/L after 8 hrs by real-time RT-PCR analysis relative to control. The class given is functional. The gist of the method:
as §2
In general terms: In qPCR the cycle at which signal appears reflects the starting amount.

For test [7], the system named is Staphylococcus aureus. In words: Downregulation of mecA gene expression in Staphylococcus aureus at 50 umol/L after 8 hrs by semi-quantitative RT-PCR analysis relative to control. The class given is functional. An outline of the steps:
as §2

The test system of test [8] is Staphylococcus aureus. Nature of the test: Upregulation of hla gene expression in Staphylococcus aureus at 50 umol/L after 8 hrs by real-time RT-PCR analysis relative to control. The class given is functional, organism-based. An outline of the steps: as §2
Test [9] relates to Staphylococcus aureus. Nature of the test: Downregulation of saeR gene expression in Staphylococcus aureus at 50 umol/L after 8 hrs by semi-quantitative RT-PCR analysis relative to control. The class given is functional, organism-based. An outline of the steps: as §2
Test [10] has as its system Staphylococcus aureus. Nature of the test: Upregulation of sbi gene expression in Staphylococcus aureus at 50 umol/L after 8 hrs by real-time RT-PCR analysis relative to control. The class given is functional, organism-based. The gist of the method: as §2
Test [11] relates to Staphylococcus aureus. Nature of the test: Upregulation of sbi gene expression in Staphylococcus aureus at 50 umol/L after 8 hrs by semi-quantitative RT-PCR analysis relative to control. The class given is functional, organism-based. The gist of the method:
as §2

In test [12] the test system is Escherichia coli. In words: Downregulation of tsh gene expression in Escherichia coli at 50 umol/L after 8 hrs by semi-quantitative RT-PCR analysis relative to control. The class given is functional, organism-based. An outline of the steps:
(§4)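 E. coli at 2×10^7 CFU/mL in LB was exposed to 50 µmol/L compound, or LB alone, for 8 h at 37 °C. Total RNA was then analysed by TaqMan real-time RT-PCR or semi-quantitative RT-PCR. Transcripts were normalised to gapA. Fold change is relative to time-matched medium-only cultures.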

Test [13] has as its system Escherichia coli. Nature of the test: Downregulation of IroD gene expression in Escherichia coli at 50 umol/L after 8 hrs by real-time RT-PCR analysis relative to control. The class given is functional, organism-based. An outline of the steps: as §4
Test [14] concerns Escherichia coli. In words: Upregulation of acrA gene expression in Escherichia coli at 50 umol/L after 8 hrs by semi-quantitative RT-PCR analysis relative to control. The class given is functional, organism-based. An outline of the steps: as §4
Test [15] deals with Escherichia coli. Nature of the test: Downregulation of tsh gene expression in Escherichia coli at 50 umol/L after 8 hrs by real-time RT-PCR analysis relative to control. The class given is functional, organism-based. An outline of the steps:
as §4

Test [16] relates to Escherichia coli. Nature of the test: Antibacterial activity against Escherichia coli assessed as lowest concentration required to reduce growth by 1% after 8 hrs by ELISA plate reader analysis relative to control. The class given is functional. The gist of the method:
as §3

The test system of test [17] is Escherichia coli. Nature of the test: Upregulation of cysB gene expression in Escherichia coli at 50 umol/L after 8 hrs by real-time RT-PCR analysis relative to control. The class given is functional, organism-based. An outline of the steps: as §4
In test [18] the test system is Escherichia coli. Nature of the test: Upregulation of cysB gene expression in Escherichia coli at 50 umol/L after 8 hrs by semi-quantitative RT-PCR analysis relative to control. The class given is functional, organism-based. The gist of the method: as §4
Test [19] deals with Escherichia coli. Nature of the test: Downregulation of IroD gene expression in Escherichia coli at 50 umol/L after 8 hrs by semi-quantitative RT-PCR analysis relative to control. The class given is functional, organism-based. The gist of the method:
as §4

Test [20] relates to Escherichia coli. In words: Upregulation of acrA gene expression in Escherichia coli at 50 umol/L after 8 hrs by real-time RT-PCR analysis relative to control. The class given is functional, organism-based. The gist of the method: as §4
For test [21], the system named is Escherichia coli. In words: Downregulation of cysB gene expression in Escherichia coli at 50 umol/L after 8 hrs by semi-quantitative RT-PCR analysis relative to control. The class given is functional, organism-based. The gist of the method: as §4
Test [22] concerns Escherichia coli. Nature of the test: Downregulation of acrA gene expression in Escherichia coli at 50 umol/L after 8 hrs by real-time RT-PCR analysis relative to control. The class given is functional, organism-based. The gist of the method: as §4
Test [23] has as its system Escherichia coli. In words: Downregulation of acrA gene expression in Escherichia coli at 50 umol/L after 8 hrs by semi-quantitative RT-PCR analysis relative to control. The class given is functional, organism-based. The gist of the method: as §4
In test [24] the test system is Escherichia coli. Nature of the test: Downregulation of cysB gene expression in Escherichia coli at 50 umol/L after 8 hrs by real-time RT-PCR analysis relative to control. The class given is functional, organism-based. An outline of the steps: as §4

Turning to `O=C(N/N=C/c1cc([N+](=O)[O-])ccc1O)c1ccncc1`, the inhibition of growth at 100 µM with Escherichia coli [1] amounted to 41.8%.
For the compound `CC(C)(C)c1cc(/C=N/NC(=O)COc2ccc(Cl)cc2)c(O)c(C(C)(C)C)c1`, the inhibition of growth at 100 µM with Escherichia coli [1] turned out to be 10.5%; in the test on Bacillus subtilis it was 19.7%.
For `COc1ccc(CC(=O)N/N=C/c2cc(Br)ccc2O)cc1`, the inhibition of growth at 100 µM in the test with Bacillus subtilis was 1.01%.
The MBC is the lowest tested concentration that kills the bacteria rather than only halting them. As to `CC(C)(C)c1cc(/C=N/NC(=O)c2ccncc2)c(O)c(C(C)(C)C)c1`, the result in the test on Staphylococcus aureus [2], with Staphylococcus aureus [3], in the test with Staphylococcus aureus [8] and in the test with Staphylococcus aureus [9] was Active. Besides, the figures for the inhibition of growth at 100 µM with Escherichia coli [1] and with Staphylococcus aureus [5] were 13.4% and 95.5%, respectively. The MBC in the test with Staphylococcus aureus [4] was determined as 3.1 µM (≈ 1.1 µg/mL). Further, the “fold change (FC)” value in the test with Staphylococcus aureus [6] and with Staphylococcus aureus [7] was 2 throughout.
Consider `O=C(COc1ccc(Cl)cc1)N/N=C/c1ccccc1O`, for which the inhibition of growth at 100 µM in the test on Escherichia coli [1] came to 0.23%.
As to `O=C(COc1ccc(Cl)cc1)N/N=C/c1ccc(OCc2ccccc2)c(OCc2ccccc2)c1`, the result in the test with Staphylococcus aureus [2], with Staphylococcus aureus [10], in the test on Staphylococcus aureus [8] and with Staphylococcus aureus [11] was Active. For the same compound, the inhibition of growth at 100 µM with Escherichia coli [1] amounted to 17.6%; with Staphylococcus aureus [5] it was 99.5%; in the test with Bacillus subtilis it was 6.21%. For the same compound, the MBC in the test with Staphylococcus aureus [4] was determined as 1.4 µM (≈ 0.701 µg/mL). Also, the “fold change (FC)” value with Staphylococcus aureus [6] and in the test with Staphylococcus aureus [7] was 2 each time.
Regarding `O=C(N/N=C/c1cc(Br)ccc1O)c1ccncc1`, the result with Escherichia coli [12], in the test with Escherichia coli [13], in the test with Escherichia coli [14], in the test with Escherichia coli [15], with Escherichia coli [17] and in the test on Escherichia coli [18] was Active. The result with Escherichia coli [19] and with Escherichia coli [20] was Active. In the test on Escherichia coli [1], the inhibition of growth at 100 µM was 95.8%. In addition, the MBC with Escherichia coli [16] amounted to 3.2 µM (≈ 1.02 µg/mL).
With `O=C(COc1ccc(Cl)cc1)N/N=C/c1cc(Br)ccc1O`, the result in the test on Escherichia coli [12], with Escherichia coli [13], in the test with Escherichia coli [21], with Escherichia coli [22], in the test on Escherichia coli [15] and with Escherichia coli [23] was Active. Besides, the outcome in the test with Escherichia coli [19] and in the test on Escherichia coli [24] was Active. Also, the values for the inhibition of growth at 100 µM in the test on Escherichia coli [1] and in the test with Bacillus subtilis were 73.2% and 15.9%, respectively. Further, in the test with Escherichia coli [16], the MBC is 18.4 µM (≈ 7.06 µg/mL).
For the compound `O=C(N/N=C/c1ccccc1O)c1ccncc1` [SALINAZID], in the test with Escherichia coli [1], the inhibition of growth at 100 µM was 6.81%.
